In one assay the test system is U-937. In words: In vitro inhibitory concentration required to inhibit the growth of U937 cells was determined by mitotic block reversibility assay. Type of assay: functional. The conditions noted are these: Homo sapiens. The method, boiled down: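 Reversibility assay in human histiocytic lymphoma U937 cells. After drug washout, flow cytometry scored whether a complete mitotic block was still maintained 10 h later.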

In the next assay the test system is DLD-1. Nature of the assay: In vitro inhibitory concentration required to inhibit the growth of DLD-1 cells under continuous exposure conditions for 3-4 days. Type of assay: functional, cell-based. The conditions noted are these: Homo sapiens. In a few lines:
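Human colon cancer DLD-1 cells were exposed to compound continuously for 3–4 days and growth inhibition was measured. IC50 is given ± SEM, with n the number of experiments.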

A further assay deals with P388. In words: Fold resistance calculated as the inhibition concentration ratio between retrovirally transformed P388/VMDRC.04 and parental P388 cells. The format is functional. In a few lines: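 P-glycoprotein-mediated efflux assessed in murine P388/VMDRC.04, a retrovirally transformed multidrug-resistant subline of P388/S leukemia cells, alongside parental P388 cells. Growth inhibition IC50 was measured in each line. Fold resistance is the IC50 ratio of P388/VMDRC.04 to parental P388.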

In general, IC99 refers to the point of the concentration-response curve where the effect stands at 99%. A high value points to weaker potency. As usually defined, the IC50 is the concentration that inhibits the measured activity by half. Lower therefore signals inhibition by little substance. In the assay with U-937, `C=C1C[C@@H]2CC[C@@]34C[C@@H]5O[C@@H]6C(O[C@H]7CC[C@H](CC(=O)O[C@H]8C(CC9OC(CCC1O2)C[C@@H](C)C9=C)O[C@H]1C[C@H]2O[C@@]9(C[C@@H]%10O[C@]%11(C[C@H](C)[C@@H]%12O[C@H]([C@@H](O)C[C@@H](O)CO)C[C@@H]%12O%11)C[C@H](C)[C@@H]%10O9)C[C@H]2O[C@H]1[C@@H]8C)O[C@@H]7[C@@H]6O3)[C@H]5O4` (stereo partly drawn) yielded a concentration for an effect of 99% (IC99) of 0.025 µM. Besides, half-maximal inhibition in the assay on DLD-1 (IC50) was put at 0.74 nM. For the same compound, the FR in the assay with P388 was 2.8.

`C=C1C[C@@H]2CC[C@@]34C[C@@H]5O[C@@H]6C(O[C@H]7CC[C@H](CC(=O)O[C@@H]8[C@@H](OC)[C@@H](O)[C@H](CCO)O[C@H]8C[C@H]8O[C@@H](CC[C@@H]1O2)C[C@@H](C)C8=C)O[C@@H]7[C@@H]6O3)[C@H]5O4` registered a concentration for an effect of 99% (IC99) in the assay with U-937 of 0.1 µM. This compound also came in with an IC50 with DLD-1 of 1.8 nM. Besides, the FR in the assay on P388 was 12.

`C=C1C[C@@H]2CC[C@@]34C[C@@H]5O[C@@H]6C(O[C@H]7CC[C@H](CC(=O)O[C@@H]8[C@@H](OC)[C@@H]9OC(C)(C)OC[C@@H]9O[C@H]8C[C@H]8O[C@@H](CC[C@@H]1O2)C[C@@H](C)C8=C)O[C@@H]7[C@@H]6O3)[C@H]5O4` displayed an IC99 in the assay on U-937 of over 1 µM. The compound further came in with an IC50 in the assay on DLD-1 of 11 nM. Moreover, the FR in the assay on P388 is reported as 1.7.

Turning to `C=C1C[C@@H]2CC[C@@]34C[C@@H]5O[C@@H]6C(O[C@H]7CC[C@H](CC(=O)O[C@@H]8[C@@H](OC)[C@@H](O)[C@H](CO)O[C@H]8C[C@H]8O[C@@H](CC[C@@H]1O2)C[C@@H](C)C8=C)O[C@@H]7[C@@H]6O3)[C@H]5O4`, in the assay with U-937, the IC99 came to 0.065 µM. In the assay on DLD-1, this compound gave an IC50 of 2 nM. In addition, the FR with P388 is reported as 13.

`C=C1C[C@@H]2CC[C@@]34C[C@@H]5O[C@@H]6C(O[C@H]7CC[C@H](CC(=O)O[C@@H]8[C@@H](C)[C@H](O)[C@H](CCO)O[C@H]8C[C@H]8O[C@@H](CC[C@@H]1O2)C[C@@H](C)C8=C)O[C@@H]7[C@@H]6O3)[C@H]5O4` gave an IC99 in the assay on U-937 of 0.17 µM. The compound also displayed an IC50 in the assay on DLD-1 of 2.5 nM. The FR in the assay with P388 is recorded as 5.6.

In the assay with DLD-1, `C=C1C[C@@H]2CC[C@@]34C[C@@H]5O[C@@H]6C(O[C@H]7CC[C@H](CC(=O)O[C@@H]8[C@@H](OCC)[C@@H](O)[C@H](CC(O)CO)O[C@H]8C[C@H]8O[C@@H](CC[C@@H]1O2)C[C@@H](C)C8=C)O[C@@H]7[C@@H]6O3)[C@H]5O4` (stereo partly drawn) displayed a 50% inhibitory concentration (IC50) of 490 nM.

`C=C1C[C@@H]2CC[C@@]34C[C@@H]5O[C@@H]6C(O[C@H]7CC[C@H](CC(=O)O[C@@H]8[C@@H](C)[C@@H]9O[C@H](CO)[C@@H](O)C[C@@H]9O[C@H]8C[C@H]8O[C@@H](CC[C@@H]1O2)C[C@@H](C)C8=C)O[C@@H]7[C@@H]6O3)[C@H]5O4` had an IC99 with U-937 of 0.22 µM. In addition, the IC50 with DLD-1 was found to be 3.4 nM. Besides, the FR with P388 was 12.

In the assay on U-937, `C=C1C[C@@H]2CC[C@@]34C[C@@H]5O[C@@H]6C(O[C@H]7CC[C@H](CC(=O)O[C@@H]8[C@@H](OC)[C@H](C[C@@H](O)CO)O[C@H]8C[C@H]8O[C@@H](CC[C@@H]1O2)C[C@@H](C)C8=C)O[C@@H]7[C@@H]6O3)[C@H]5O4` registered an IC99 of 0.03 µM. The compound also displayed an IC50 with DLD-1 of 1.4 nM. Moreover, the FR in the assay with P388 is on record as 8.8.

In the assay with U-937, `C=C1C[C@@H]2CC[C@@]34C[C@@H]5O[C@@H]6C(O[C@H]7CC[C@H](CC(=O)O[C@@H]8[C@@H](OC)[C@H](O)[C@H](CO)O[C@H]8C[C@H]8O[C@@H](CC[C@@H]1O2)C[C@@H](C)C8=C)O[C@@H]7[C@@H]6O3)[C@H]5O4` had a concentration for an effect of 99% (IC99) of 0.3 µM. For the same compound, the IC50 in the assay with DLD-1 was 2.6 nM. In addition, the FR in the assay with P388 was 8.5.

`C=C1C[C@@H]2CC[C@@]34C[C@@H]5O[C@@H]6C(O[C@H]7CC[C@H](CC(=O)O[C@@H]8[C@@H](OC)[C@H](CO)O[C@@H]8C[C@H]8O[C@@H](CC[C@@H]1O2)C[C@@H](C)C8=C)O[C@@H]7[C@@H]6O3)[C@H]5O4` showed an IC50 in the assay with DLD-1 of over 1000 nM.

Turning to `C=C1C[C@@H]2CC[C@@]34C[C@@H]5O[C@@H]6C(O[C@H]7CC[C@H](CC(=O)O[C@@H]8[C@@H](OC)[C@@H](C[C@H](O)CO)O[C@H]8C[C@H]8O[C@@H](CC[C@@H]1O2)C[C@@H](C)C8=C)O[C@@H]7[C@@H]6O3)[C@H]5O4`, the 99% effect concentration (IC99) with U-937 is 0.015 µM. The same compound registered a concentration for half-maximal inhibition (IC50) in the assay with DLD-1 of 0.67 nM. In addition, the FR in the assay on P388 is 6.2.

In turn, `C=C1C[C@@H]2CC[C@@]34C[C@@H]5O[C@@H]6C(O[C@H]7CC[C@H](CC(=O)O[C@@H]8[C@H](OC)[C@H](CC(O)CO)O[C@H]8C[C@H]8O[C@@H](CC[C@@H]1O2)C[C@@H](C)C8=C)O[C@@H]7[C@@H]6O3)[C@H]5O4` (stereo partly drawn) displayed a concentration for half-maximal inhibition (IC50) in the assay with DLD-1 of 220 nM.

For `C=C1C[C@@H]2CC[C@@]34C[C@@H]5O[C@@H]6C(O[C@H]7CC[C@H](CC(=O)O[C@@H]8[C@@H](OC)[C@H](OC)[C@H](CCO)O[C@H]8C[C@H]8O[C@@H](CC[C@@H]1O2)C[C@@H](C)C8=C)O[C@@H]7[C@@H]6O3)[C@H]5O4`, the IC99 with U-937 was over 1 µM. This compound also displayed a half-maximal inhibitory concentration (IC50) in the assay with DLD-1 of 2.1 nM. Further, the FR with P388 is 2.6.

In the assay with U-937, `C=C1C[C@@H]2CC[C@@]34C[C@@H]5O[C@@H]6C(O[C@H]7CC[C@H](CC(=O)O[C@@H]8[C@@H](OC)[C@H](CCC(=O)C(F)(F)F)O[C@H]8C[C@H]8O[C@@H](CC[C@@H]1O2)C[C@@H](C)C8=C)O[C@@H]7[C@@H]6O3)[C@H]5O4` gave an IC99 of 0.03 µM. Moreover, half-maximal inhibition in the assay with DLD-1 (IC50) required 0.67 nM. In addition, the FR with P388 is on record as 4.5.

`C=C1C[C@@H]2CC[C@@]34C[C@@H]5O[C@@H]6C(O[C@H]7CC[C@H](CC(=O)O[C@@H]8[C@@H](OC)[C@@H](O)CO[C@H]8C[C@H]8O[C@@H](CC[C@@H]1O2)C[C@@H](C)C8=C)O[C@@H]7[C@@H]6O3)[C@H]5O4`: the IC50 with DLD-1 is over 1000 nM.

Compound `C=C1C[C@@H]2CC[C@@]34C[C@@H]5O[C@@H]6C(O[C@H]7CC[C@H](CC(=O)O[C@@H]8[C@@H](OC)[C@H](O)[C@H](CCO)O[C@H]8C[C@H]8O[C@@H](CC[C@@H]1O2)C[C@@H](C)C8=C)O[C@@H]7[C@@H]6O3)[C@H]5O4` showed a concentration for an effect of 99% (IC99) in the assay with U-937 of 0.3 µM. The 50% inhibitory concentration (IC50) with DLD-1 amounted to 1.8 nM. For the same compound, in the assay with P388, the FR is on record as 10.

`C=C1C[C@@H]2CC[C@@]34C[C@@H]5O[C@@H]6C(O[C@H]7CC[C@H](CC(=O)O[C@@H]8[C@@H](OC)[C@H](CO)O[C@H]8C[C@H]8O[C@@H](CC[C@@H]1O2)C[C@@H](C)C8=C)O[C@@H]7[C@@H]6O3)[C@H]5O4`: the IC99 in the assay with U-937 stood at 0.1 µM. The same compound returned an IC50 in the assay on DLD-1 of 1 nM. Further, the FR in the assay with P388 is on record as 2.8.

Compound `C=C1C[C@@H]2CC[C@@]34C[C@@H]5O[C@@H]6C(O[C@H]7CC[C@H](CC(=O)O[C@@H]8[C@@H](OC)[C@@H](O)[C@H](CC(O)CO)O[C@H]8C[C@H]8O[C@@H](CC[C@@H]1O2)C[C@@H](C)C8=C)O[C@@H]7[C@@H]6O3)[C@H]5O4` (stereo partly drawn) gave an IC99 in the assay on U-937 of 0.053 µM. Further, half-maximal inhibition in the assay on DLD-1 (IC50) was put at 19 nM. In the assay with P388, the FR is reported as 23.

In the assay on DLD-1, `C=C1C[C@@H]2CC[C@@]34C[C@@H]5O[C@@H]6C(O[C@H]7CC[C@H](CC(=O)O[C@H]8[C@@H](OC)[C@H](CC(O)CO)O[C@H]8C[C@H]8O[C@@H](CC[C@@H]1O2)C[C@@H](C)C8=C)O[C@@H]7[C@@H]6O3)[C@H]5O4` (stereo partly drawn) had an IC50 of over 1000 nM.

Turning to `C=C1C2C[C@@H]3O[C@H](C[C@@H](O)CO)[C@H](OC)[C@H]3OC(=O)C[C@H]3CC[C@@H]4OC5[C@H]6O[C@H]7C[C@](CC[C@H]8CC(=C)[C@H](CC[C@@H](C[C@H]1C)O2)O8)(OC6[C@H]4O3)O[C@H]57`, the IC99 with U-937 was 0.02 µM. Moreover, the IC50 in the assay on DLD-1 worked out at 0.67 nM. Further, the FR in the assay with P388 is reported as 9.3.

With `C=C1C[C@@H]2CC[C@@]34C[C@@H]5O[C@@H]6C(O[C@H]7CC[C@H](CC(=O)O[C@@H]8[C@@H](OC)[C@H](C[C@@H](O)CC(O)CO)O[C@H]8C[C@H]8O[C@@H](CC[C@@H]1O2)C[C@@H](C)C8=C)O[C@@H]7[C@@H]6O3)[C@H]5O4` (stereo partly drawn), in the assay with U-937, the IC99 was determined as 0.03 µM. Further, the midpoint of inhibition in the assay on DLD-1, the IC50, lay at 1.9 nM. The FR with P388 was 15.
